# Reference: ChEMBL document CHEMBL3797120, “Identification of 1,2,3-triazole derivatives that protect pancreatic β cells against endoplasmic reticulum stress-mediated dysfunction and death through the inhibition of C/EBP-homologous protein expression” (Bioorg Med Chem, 2016)
# Calls of active or inactive are those of the source. The rule behind the calls is not given here.
# Test system: HEK293
# Assay: Inhibition of endoplasmic reticulum stress-mediated upregulation of CHOP gene expression in tunicamycin-treated HEK293 cells after 24 hrs by bright-glo luciferase reporter gene assay
# Format: functional, cell-based
# Conditions: Homo sapiens, HEK293, 24 h
# Procedure, shortened: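 HEK293 cells stably carrying a CHOP promoter-luciferase reporter were seeded at 7 × 10³/well and incubated 16 h. Compound at indicated concentrations and Tm 1 μg/mL were added, and luciferase read by Bright-Glo 24 h later. IC50 determined for CHOP-Luc inhibition.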
row,SMILES,IC50 [µM]
1,Cc1c(C(=O)Nc2ccccc2)nnn1-c1ccccc1F,1.1
2,Cc1c(C(=O)Nc2cccc(F)c2)nnn1-c1ccc(C(C)C)cc1,0.013
3,Cc1c(C(=O)Nc2ccccc2F)nnn1-c1ccc(C(C)C)cc1,0.035
4,Cc1c(C(=O)Nc2ccccc2)nnn1-c1ccccc1,1.5

# Test system: HEK293
# Assay: Inhibition of endoplasmic reticulum stress-mediated upregulation of CHOP mRNA expression in tunicamycin-treated HEK293 cells after 2 to 8 hrs by qRT-PCR method
# Format: functional, cell-based
# Conditions: Homo sapiens
# Procedure, shortened: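 HEK293 cells seeded at 4 × 10⁵/well and treated with Tm 1 μg/ml plus 20 μM compound or DMSO for the indicated times. CHOP mRNA was measured by qRT-PCR (2 μg RNA reverse transcribed), normalized to human cyclophilin A, and reported as fold change. Means ± SD of triplicates.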
row,SMILES,inhibition
1,Cc1c(C(=O)Nc2cccc(F)c2)nnn1-c1ccc(C(C)C)cc1,Active

# Test system: INS1
# Assay: Cytoprotective activity in endoplasmic reticulum stressed rat INS-1 cells assessed as rescue from tunicamycin-mediated reduction in cell viability at 20 uM after 72 hrs by CellTiter-Glo assay relative to control
# Format: functional
# Conditions: not given
# Procedure, shortened: (§1)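 INS-1 cells seeded at 3 × 10³/well and exposed for 72 h to Tm 0.1 μg/ml plus compound. Viability measured as ATP by CellTiter-Glo. Tm alone was set to 0% and DMSO without Tm to 100% rescue. Values are the mean of three experiments. EC50 was derived for survival.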
row,SMILES,%max [%]
1,Cc1ccc(-n2nnc(C(=O)Nc3c(C)cccc3C)c2C)cc1,73
2,COc1ccc(-n2nnc(C(=O)Nc3cccc(Cl)c3C)c2C)cc1,81
3,CCc1cccc(C)c1NC(=O)c1nnn(-c2ccc(OC)cc2)c1C,39
4,Cc1c(Cl)cccc1NC(=O)c1nnn(-c2ccccc2F)c1C,92
5,CCc1ccc(-n2nnc(C(=O)Nc3c(C)cccc3C)c2C)cc1,80
6,CCOc1ccccc1-n1nnc(C(=O)Nc2cccc(Cl)c2C)c1C,52
7,Cc1c(Cl)cccc1NC(=O)c1nnn(-c2ccccc2Cl)c1C,94
8,CCc1cccc(C)c1NC(=O)c1nnn(-c2ccc(F)cc2)c1C,28
9,CCc1cccc(C)c1NC(=O)c1nnn(-c2ccccc2OC)c1C,38
10,Cc1c(C(=O)Nc2ccccc2)nnn1-c1ccccc1,12
11,Cc1c(Cl)cccc1NC(=O)c1nnn(-c2ccc(F)cc2)c1C,87

# Test system: INS1
# Assay: Cytoprotective activity in endoplasmic reticulum stressed rat INS-1 cells assessed as rescue from tunicamycin-mediated reduction in cell viability at 40 uM after 72 hrs by CellTiter-Glo assay relative to control
# Format: functional
# Conditions: not given
# Procedure, shortened: as §1
row,SMILES,%max [%]
1,CCOc1ccccc1-n1nnc(C(=O)Nc2c(C)cccc2CC)c1C,50
2,Cc1cccc(C)c1NC(=O)c1nnn(-c2ccccc2F)c1C,23
3,Cc1ccccc1NC(=O)c1nnn(-c2ccccc2F)c1C,40
4,CCc1cccc(C)c1NC(=O)c1nnn(-c2ccc(Cl)cc2)c1C,66
5,Cc1cccc(C)c1NC(=O)c1nnn(-c2ccc(Cl)cc2)c1C,57
6,Cc1cccc(C)c1NC(=O)c1nnn(-c2ccccc2Cl)c1C,44
7,Cc1c(C(=O)Nc2ccccc2)nnn1-c1ccccc1F,31
8,CCc1cccc(C)c1NC(=O)c1nnn(-c2ccccc2Cl)c1C,55
9,Cc1cccc(C)c1NC(=O)c1nnn(-c2cccc(Cl)c2C)c1C,88
10,CCc1cccc(C)c1NC(=O)c1nnn(-c2ccc(C)cc2)c1C,82
11,CCc1cccc(C)c1NC(=O)c1nnn(-c2ccccc2)c1C,36

# Test system: INS1
# Assay: Cytoprotective activity in endoplasmic reticulum stressed rat INS-1 cells assessed as rescue from tunicamycin-mediated reduction in cell viability at 5 uM after 72 hrs by CellTiter-Glo assay relative to control
# Format: functional
# Conditions: not given
# Procedure, shortened: as §1
row,SMILES,%max [%]
1,CCc1ccc(-n2nnc(C(=O)Nc3cccc(C)c3)c2C)cc1,72
2,Cc1c(C(=O)Nc2cccc(F)c2)nnn1-c1ccc(C(C)C)cc1,33
3,Cc1c(C(=O)Nc2ccccc2F)nnn1-c1ccc(C(C)C)cc1,29
4,CCc1ccc(-n2nnc(C(=O)Nc3ccc(OC)cc3)c2C)cc1,21
5,CCc1ccc(-n2nnc(C(=O)Nc3ccccc3Cl)c2C)cc1,19

# Test system: INS1
# Assay: Cytoprotective activity in endoplasmic reticulum stressed rat INS-1 cells assessed as rescue from tunicamycin-mediated reduction in cell survival after 72 hrs by CellTiter-Glo assay
# Conditions: INS1, 72 h
row,SMILES,EC50 [µM]
1,Cc1ccc(-n2nnc(C(=O)Nc3ccccc3C)c2C)cc1C,3.1
2,Cc1cccc(C)c1NC(=O)c1nnn(-c2ccccc2F)c1C,1.4
3,Cc1ccc(-n2nnc(C(=O)Nc3c(C)cccc3C)c2C)cc1,1.7
4,Cc1ccccc1NC(=O)c1nnn(-c2ccccc2F)c1C,8
5,CCCCc1ccc(-n2nnc(C(=O)Nc3ccccc3F)c2C)cc1,3.5
6,Cc1ccccc1NC(=O)c1nnn(-c2ccc(C(C)C)cc2)c1C,2.6
7,Cc1cccc(C)c1NC(=O)c1nnn(-c2ccc(Cl)cc2)c1C,5.2
8,CCc1ccc(-n2nnc(C(=O)Nc3cccc(C)c3)c2C)cc1,2.1
9,COc1ccccc1-n1nnc(C(=O)Nc2c(C)cccc2C)c1C,0.6
10,COc1ccc(-n2nnc(C(=O)Nc3cccc(Cl)c3C)c2C)cc1,5.2
11,CCc1ccc(-n2nnc(C(=O)Nc3cc(C)ccc3C)c2C)cc1,1.6
12,Cc1cccc(C)c1NC(=O)c1nnn(-c2ccccc2Cl)c1C,9.1
13,Cc1ccc(-n2nnc(C(=O)Nc3cccc(Cl)c3C)c2C)c(C)c1,2.5
14,CCc1ccc(-n2nnc(C(=O)Nc3ccccc3C)c2C)cc1,3.2
15,Cc1c(C(=O)Nc2ccccc2)nnn1-c1ccccc1F,23
16,Cc1c(C(=O)Nc2ccc(F)cc2)nnn1-c1ccc(C(C)C)cc1,3.5
17,Cc1c(Cl)cccc1NC(=O)c1nnn(-c2ccccc2F)c1C,6.5
18,CCc1ccc(-n2nnc(C(=O)Nc3c(C)cccc3C)c2C)cc1,4.6

row,SMILES,EC50 [µM]
1,CCc1ccc(-n2nnc(C(=O)Nc3cccc(OC)c3)c2C)cc1,3.7
2,Cc1ccc(-n2nnc(C(=O)Nc3cccc(Cl)c3C)c2C)cc1,2.8
3,CCOc1ccccc1-n1nnc(C(=O)Nc2cccc(Cl)c2C)c1C,8.7
4,Cc1c(Cl)cccc1NC(=O)c1nnn(-c2ccccc2Cl)c1C,3.1
5,CCc1cccc(C)c1NC(=O)c1nnn(-c2ccccc2Cl)c1C,2.5
6,CCc1ccc(-n2nnc(C(=O)Nc3ccccc3CC)c2C)cc1,4.2
7,Cc1c(C(=O)Nc2cccc(F)c2)nnn1-c1ccc(C(C)C)cc1,1.3
8,Cc1c(C(=O)Nc2ccccc2F)nnn1-c1ccc(C(C)C)cc1,2.1
9,CCc1cccc(C)c1NC(=O)c1nnn(-c2ccccc2OC)c1C,1
10,Cc1c(C(=O)Nc2ccccc2)nnn1-c1ccccc1,9.5
11,Cc1cccc(C)c1NC(=O)c1nnn(-c2cccc(Cl)c2C)c1C,9
12,CCc1ccc(-n2nnc(C(=O)Nc3cccc(Cl)c3C)c2C)cc1,7.8
13,CCc1cccc(C)c1NC(=O)c1nnn(-c2ccccc2)c1C,5.8
14,CCc1ccc(-n2nnc(C(=O)Nc3ccccc3Cl)c2C)cc1,0.6
15,Cc1c(Cl)cccc1NC(=O)c1nnn(-c2ccc(F)cc2)c1C,8.4
16,Cc1cccc(NC(=O)c2nnn(-c3ccc(C(C)C)cc3)c2C)c1,3.2
17,CCc1ccc(-n2nnc(C(=O)Nc3ccc(F)cc3)c2C)cc1,2.7

# Test system: INS1
# Assay: Cytoprotective activity in endoplasmic reticulum stressed rat INS-1 cells assessed as rescue from tunicamycin-mediated reduction in cell viability at 10 uM after 72 hrs by CellTiter-Glo assay relative to control
# Format: functional
# Conditions: not given
# Procedure, shortened: as §1
row,SMILES,%max [%]
1,Cc1ccc(-n2nnc(C(=O)Nc3ccccc3C)c2C)cc1C,56
2,CCc1ccc(-n2nnc(C(=O)Nc3ccc(NC(C)=O)cc3)c2C)cc1,15
3,CCCCc1ccc(-n2nnc(C(=O)Nc3ccccc3F)c2C)cc1,30
4,Cc1ccccc1NC(=O)c1nnn(-c2ccc(C(C)C)cc2)c1C,54
5,COc1ccccc1-n1nnc(C(=O)Nc2c(C)cccc2C)c1C,28
6,CCc1ccc(-n2nnc(C(=O)Nc3cc(C)ccc3C)c2C)cc1,90
7,CCc1ccc(-n2nnc(C(=O)Nc3ccc(C(=O)O)cc3)c2C)cc1,0
8,Cc1ccc(-n2nnc(C(=O)Nc3cccc(Cl)c3C)c2C)c(C)c1,92
9,CCc1ccc(-n2nnc(C(=O)Nc3ccccc3C)c2C)cc1,62
10,Cc1c(C(=O)Nc2ccc(F)cc2)nnn1-c1ccc(C(C)C)cc1,29
11,CCc1ccc(-n2nnc(C(=O)Nc3ccc(C(=O)OC)cc3)c2C)cc1,14
12,CCc1cccc(C)c1NC(=O)c1nnn(-c2cccc(Cl)c2C)c1C,97
13,CCc1ccc(-n2nnc(C(=O)Nc3cccc(OC)c3)c2C)cc1,31
14,Cc1ccc(-n2nnc(C(=O)Nc3cccc(Cl)c3C)c2C)cc1,56
15,CCc1ccc(-n2nnc(C(=O)Nc3ccc(Cl)cc3Cl)c2C)cc1,12
16,CCc1ccc(-n2nnc(C(=O)Nc3ccccc3CC)c2C)cc1,91
17,CCc1ccc(-n2nnc(C(=O)Nc3ccc(C)cc3)c2C)cc1,18
18,CCc1ccc(-n2nnc(C(=O)Nc3cccc(Cl)c3C)c2C)cc1,88
19,Cc1cccc(NC(=O)c2nnn(-c3ccc(C(C)C)cc3)c2C)c1,35
20,CCc1ccc(-n2nnc(C(=O)Nc3ccc(F)cc3)c2C)cc1,82

# Test system: not listed separately
# Assay: Inhibition of endoplasmic reticulum stress-mediated upregulation of CHOP mRNA expression in tunicamycin-treated rat INS-1 cells at 10 uM after 2 to 8 hrs by qRT-PCR method
# Format: functional, cell-based
# Conditions: INS1
# Procedure, shortened: (§2)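 INS-1 cells seeded at 4 × 10⁵/well and treated with Tm 0.1 μg/ml plus compound, either for 8 h at indicated concentrations or for indicated times at 10 μM. CHOP mRNA was measured by qRT-PCR with rat primers, normalized to rat cyclophilin A, and reported as fold change.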
row,SMILES,inhibition
1,CCc1ccc(-n2nnc(C(=O)Nc3cc(C)ccc3C)c2C)cc1,Active

# Test system: not listed separately
# Assay: Inhibition of endoplasmic reticulum stress-mediated upregulation of CHOP mRNA expression in tunicamycin-treated rat INS-1 cells at 20 uM after 2 to 8 hrs by qRT-PCR method
# Format: functional, cell-based
# Conditions: INS1
row,SMILES,inhibition
1,CCc1cccc(C)c1NC(=O)c1nnn(-c2cccc(Cl)c2C)c1C,Active
2,Cc1c(Cl)cccc1NC(=O)c1nnn(-c2ccccc2Cl)c1C,Active

# Test system: not listed separately
# Assay: Inhibition of endoplasmic reticulum stress-mediated upregulation of CHOP mRNA expression in tunicamycin-treated rat INS-1 cells at 5 to 20 uM after 8 hrs by qRT-PCR method
# Format: functional, cell-based
# Conditions: INS1
# Procedure, shortened: as §2
row,SMILES,inhibition
1,CCc1ccc(-n2nnc(C(=O)Nc3ccc(C(=O)O)cc3)c2C)cc1,inactive
2,CCc1ccc(-n2nnc(C(=O)Nc3ccc(C(=O)OC)cc3)c2C)cc1,inactive
